# Published values from different studies.
# Compare with care: the assays were run in different laboratories.
# Effect on: cell growth or viability
SMILES,cell line,technique,time,IC50
O=C(Nc1ccc(-c2ccc3ncn(Cc4ccc5c(c4)OCO5)c(=O)c3c2)cn1)c1ccccc1,NCI-H1975,CCK-8,72 h,> 10 µM
Nc1nnc(-c2ccccc2O)cc1N1CC2CCC(C1)N2c1ccnc(F)c1,HCC515,ATP luminescence,7 days,> 1 µM
O=C(NCCc1ccccc1)Nc1nc2cc(-c3ccc4ncn(CCN5CCOCC5)c(=O)c4c3)ccc2s1,NCI-H1975,MTT,72 h,3.2 µM
Cc1cnc(Nc2ccc(OCCN3CCCC3)cc2)nc1Nc1cccc(S(=O)(=O)NC(C)(C)C)c1,SET-2,CCK-8,,1.01 µM
CCCCC(=O)Nc1ccc(-c2ccc3ncn(CCC)c(=O)c3c2)cc1,NCI-H1975,CCK-8,72 h,9.81 µM
O=C(Nc1ccc(Cl)cc1)Nc1nc2cc(-c3ccc4ncn(Cc5ccccc5)c(=O)c4c3)ccc2s1,NCI-H1975,MTT,72 h,> 20 µM
c1ccc(Oc2ccc(Nc3c4c(nc5ccccc35)CCC4)cc2)cc1,HEK293,resazurin,72 h,11.2 µM
Cc1cccc(NC(=O)Nc2ccc(-c3ccc4ncn(Cc5ccccc5)c(=O)c4c3)cn2)c1,NCI-H1975,CCK-8,72 h,> 10 µM
COC[C@H](NC(=O)c1ccn(S(C)(=O)=O)c1)C(=O)Nc1nc(-c2cccc(N3C[C@@H](C)O[C@@H](C)C3)n2)cs1,HCC515,ATP luminescence,7 days,0.119 µM
CCCCC(=O)Nc1ccc(-c2ccc3ncn(CCC)c(=O)c3c2)c(C)n1,NCI-H1975,CCK-8,72 h,5.44 µM
O=C(Nc1ccc(F)cc1)Nc1nc2cc(-c3ccc4ncn(CCN5CCOCC5)c(=O)c4c3)ccc2s1,NCI-H1975,MTT,72 h,4.31 µM
CCCCn1cnc2ccc(-c3ccc(NC(=O)Nc4ccc(Cl)cc4)nc3)cc2c1=O,NCI-H1975,CCK-8,72 h,2.55 µM
COc1ccc(C[C@H](N)C(=O)N[C@H]2[C@@H](O)[C@H](n3cnc4c(N(C)C)ncnc43)O[C@@H]2CO)cc1,HEK293,resazurin,72 h,0.72 µM
CN1CCC(NC2CCc3[nH]c4c(C(N)=O)ccc(-c5ccccc5Cl)c4c3C2)CC1 (centres unmarked),Pfeiffer,,96 h,0.0257 µM
O=C(NCc1ccccc1)Nc1nc2cc(-c3ccc4ncn(Cc5ccccc5)c(=O)c4c3)ccc2s1,NCI-H1975,MTT,72 h,> 20 µM
Nc1cccc2c1C(=O)N(C1CCC(=O)NC1=O)C2=O (centres unmarked),TMD8,CCK-8,7 days,> 20 µM
CN(C)CCn1cnc2ccc(-c3ccc4sc(NC(=O)Nc5ccc(F)cc5)nc4c3)cc2c1=O,NCI-H1975,MTT,72 h,1.39 µM
Nc1ccn([C@@H]2O[C@H](CO)[C@@H](O)C2(F)F)c(=O)n1,HEK293,MTT,24 h,24.2 µg/mL
CCC(=O)Nc1nc2cc(-c3ccc4ncn(Cc5ccccc5)c(=O)c4c3)ccc2s1,NCI-H1975,MTT,72 h,> 20 µM
CCCn1cnc2ccc(-c3ccc(NC(=O)CNCC)nc3)cc2c1=O,NCI-H1975,CCK-8,72 h,8.79 µM
